Most compounds without a hit are left out; they make up all but 1.6% or so of the library.
HCV core dimer: inhibitors of HCV core protein dimerization, primary screen, biochemical, TR-FRET, high-throughput. TR-FRET GST/Flag-core106 dimerization, 1536-well. inhibition, % at 5 µM. 300,000 tested, 0.33% active;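 active means inhibition above the mean of all tested compounds plus 3 SD, set per screening campaign, cut at about 45% in these data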
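System: GST/Flag-tagged HCV core106 proteins. Incubation: compound-protein-antibody incubation 4 h at 22.5 °C. Technique: HTRF with 340 nm excitation, 617/671 nm emission. Medium: KF-containing HEPES buffer, pH 7.45, DTT, CHAPS, BSA. Read-out: inhibition (%) from 671 over 617 nm ratio. Also added: Eu(K)-anti-GST 90 ng/mL plus XL665-anti-Flag 1 µg/mL.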
DNA FID counter: compounds displacing fluorescent DNA intercalator, primary screen, artefact control for HCV NS3 helicase inhibitor project, biochemical, FID fluorescence; DNA fluorescent intercalator displacement; inhibition, % at 7.9 µM; 290,000 tested, 0.17% active; in the data active means inhibition above about 37%;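 further: 0% = vehicle and 100% = reference compound; higher means more ethidium bromide displaced from hairpin DNA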
IMP-1 inh-1: IMP-1 metallo-beta-lactamase inhibitors, primary screen, biochemical, epi-absorbance readout, Pseudomonas aeruginosa enzyme | 290,000 tested, 0.45% active | metallo-beta-lactamase IMP-1 (Pseudomonas aeruginosa) | AID 1556, 2009 | inhibition, % at 5.6 µM | purified IMP-1, nitrocefin hydrolysis, epi-absorbance fluorescence;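 active means inhibition above the mean plus 3 SD of all compounds in the same screening run, cut at about 4.5% in these data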;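 further: 0% = IMP-1 with DMSO and 100% = DMSO wells lacking enzyme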
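System: purified IMP-1 / Input: IMP-1 dispensed at 0.2 nM / Medium: 50 mM HEPES pH 7.1, 50 µM ZnSO4, 0.05% Brij 35 / Timing: 15 min enzyme–compound preincubation, then 25 min nitrocefin reaction, 25 °C / Technique: plate fluorescence quenching by hydrolysis product, ex 480/em 530 nm / Repeats: singlicate testing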
VIM-2 inh: VIM-2 metallo-beta-lactamase inhibitors, primary screen, biochemical, epi-absorbance readout, Pseudomonas aeruginosa enzyme; purified VIM-2, nitrocefin hydrolysis, epi-absorbance fluorescence; inhibition, % at 5.6 µM; 290,000 tested, 0.89% active; AID 1527, 2009;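 active means inhibition above the mean of all tested compounds plus 3 SD, cutoff set per screening run, cut at about 7.5% in these data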;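 further: red hydrolysis product quenches plate fluorescence so inhibitors raise well fluorescence; 0% = enzyme with DMSO and 100% = DMSO without enzyme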
IMP-1 inh-2: IMP-1 metallo-beta-lactamase inhibitors, confirmation, selectivity assay for selective VIM-2 inhibitor project, biochemical, epi-absorbance readout, triplicate; AID 1856, 2009; 1,300 tested, under 10 active; shares compounds with VIM-2 inh; inhibition, % at 5.6 µM; purified IMP-1, nitrocefin hydrolysis, epi-absorbance fluorescence; call rule not given here;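 further: 0% = enzyme with vehicle and 100% = vehicle without enzyme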
VIM-2 FRET inh: VIM-2 inhibitors in FRET format, confirmation, artefact control for selective VIM-2 inhibitor project, biochemical, epi-absorbance artifact exclusion | shares compounds with VIM-2 inh | purified VIM-2, CCF2 FRET substrate hydrolysis | 1,300 tested, 23% active | inhibition, % at 5.6 µM | AID 1857, 2009;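 active means inhibition above the mean of all tested compounds plus 3 SD, cut at about 19% in these data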;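 further: 0% = VIM-2 plus DMSO and 100% = no enzyme wells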
TEM-1 counter: TEM-1 serine beta-lactamase inhibitors, counter-screen for VIM-2 inhibitor project, biochemical, epi-absorbance, HTS; shares compounds with VIM-2 inh; Purified TEM-1, nitrocefin hydrolysis, epi-absorbance fluorescence; inhibition, % at 5.6 µM; 1,300 tested, 3% active; AID 1866, 2009;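 active means inhibition above that campaign's mean inhibition plus 3 SD, cut at about 0.46% in these data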;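 further: 0% = TEM-1 with DMSO and 100% = TEM-1 with 100 µM potassium clavulanate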
Target sequence (P62593 whole entry, looked up): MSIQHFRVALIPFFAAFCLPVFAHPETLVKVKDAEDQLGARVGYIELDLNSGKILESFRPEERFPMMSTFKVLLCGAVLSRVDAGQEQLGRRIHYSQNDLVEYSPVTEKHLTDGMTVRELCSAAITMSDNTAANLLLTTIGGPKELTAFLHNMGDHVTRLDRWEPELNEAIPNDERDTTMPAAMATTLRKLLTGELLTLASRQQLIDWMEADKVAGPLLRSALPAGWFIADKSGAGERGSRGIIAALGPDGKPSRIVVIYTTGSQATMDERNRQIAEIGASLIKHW
VIM-2 inh conf: VIM-2 metallo-beta-lactamase inhibitors, confirmation, biochemical, epi-absorbance, hits shared with IMP-1 screen; shares compounds with VIM-2 inh; purified VIM-2, nitrocefin hydrolysis; inhibition, % at 5.6 µM; 1,300 tested, 96% active;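 active means inhibition of the VIM-2 beta-lactamase enzyme above about 11% from the earlier first-round screen, limit read from the data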;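 further: 0% = VIM-2 with DMSO and 100% = buffer wells without enzyme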
The depositor's hits bear a star; nt = not tested or not shown.

SMILES	HCV core dimer	DNA FID counter	IMP-1 inh-1	VIM-2 inh	IMP-1 inh-2	VIM-2 FRET inh	TEM-1 counter	VIM-2 inh conf
Cc1cc(-c2ccco2)n2c(nc3ccccc32)c1C#N	12	-5	-2	18*	-3	32*	-4	43*
Cc1c(OC(C)C(=O)NC2CC(C)(C)NC(C)(C)C2)ccc2c3c(c(=O)oc12)CCC3 (configuration not stated)	7	36	1	26*	-2	-2	-12	37*
COc1ccc(-c2cc(C(F)(F)F)nc(N3CCN(C)CC3)n2)cc1	-9	20	-4	17*	-2	36*	-7	25*
O=C(O)c1ccc(S(=O)(=O)N2CCCC2)cc1	10	4	-3	-2	nt	nt	nt	nt
CCc1cc(=O)oc2cc(C)cc(OCC(=O)NCc3ccncc3)c12	-4	-12	-1	20*	-2	-3	-6	30*
CCCc1nnc(NC(=O)Cn2c(=O)oc3ccccc32)s1	7	-8	-1	0	nt	nt	nt	nt
Cc1cccc(C)c1OCC(=O)N/N=C/c1ccc2c(c1)OCO2	-3	-7	-1	-7	nt	nt	nt	nt
CCCc1n[nH]c(=S)n1Cc1ccco1	-1	-12	-5	17*	-2	40*	-5	25*
Cc1nnc2ccc(-c3cccc(NC(=O)c4ccco4)c3)nn12	9	-1	-1	15*	-2	1	-8	25*
COc1cccc(NC(=O)CNC(C)CCC(C)C)c1 (configuration not stated)	-6	13	-2	-4	nt	nt	nt	nt
CCOc1cc2nc(-c3ccc(OC)c(OC)c3)nc(NCCCN3CCOCC3)c2cc1OC	-1	43*	0	26*	-4	3	-7	49*
CCc1ccc(Nc2nnc(SCn3nnc4ccccc4c3=O)s2)cc1	19	-3	-2	-2	nt	nt	nt	nt
CCOC(=O)Cn1c(=O)oc2cc(S(=O)(=O)N3CCC(N4CCCCC4)CC3)ccc21	2	4	-5	-3	nt	nt	nt	nt
Clc1cccc(-c2ccc(/C=N/n3cnnc3)o2)c1Cl	1	-3	-3	29*	-3	-8	-5	64*
Cc1nc(N2CCOCC2)c2oc3ccccc3c2n1	-1	-4	-1	19*	-3	-4	-4	34*
O=C1/C(=C/c2ccco2)SC(=S)N1C1CCS(=O)(=O)C1 (configuration not stated)	21	-18	3	-3	nt	nt	nt	nt
COc1ccc(-c2cc(C(F)(F)F)nc(N3CCCCCC3)n2)cc1	4	4	-3	-2	nt	nt	nt	nt
COc1ccc(/C=C2/SC(c3ccc(C)cc3)=NC2=O)cc1OC	4	-23	0	15*	9.4*	-2	20*	14*

Screens as filed in PubChem BioAssay.
